Data as given in ChEMBL document CHEMBL4261600 (Eur J Med Chem, 2018).

Assays:
[1] = molecular target: Proto-oncogene tyrosine-protein kinase ROS (Homo sapiens) (UniProt P08922); test: Binding affinity to wild-type human partial length ROS1 (A1921 to N2240 residues) expressed in bacterial expression system assessed as remaining unbound target protein level at 1000 nM by Kinomescan method relative to control
[2] = molecular target: Serine/threonine-protein kinase N1 (Homo sapiens) (UniProt Q16512); test: Binding affinity to wild-type human partial length PKN1 (E598 to C948 residues) expressed in bacterial expression system assessed as remaining unbound target protein level at 1000 nM by Kinomescan method relative to control
[3] = molecular target: ALK tyrosine kinase receptor (Homo sapiens) (UniProt Q9UM73); test: Binding affinity to wild-type human partial length ALK (I1088 to E1409 residues) expressed in mammalian expression system assessed as remaining unbound target protein level at 1000 nM by Kinomescan method relative to control
Procedure, shortened: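 Profiled in a KINOMEscan binding panel with the inhibitor at a single concentration of 1 μM. Binding to each kinase was read out as percent of control, relative to a DMSO control. Strong binders were defined as those with a percent control value below 1.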

[4] = test system: Phosphatidylinositol 4,5-bisphosphate 3-kinase catalytic subunit alpha isoform (Homo sapiens), P42336 [E545A]; test: Binding affinity to human partial length PIK3CA E545A mutant (R108 to N1068 residues) expressed in mammalian expression system assessed as remaining unbound target protein level at 1000 nM by Kinomescan method relative to control
Procedure, shortened: (§1)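 KINOMEscan competition-binding profiling across the panel of 468 kinases and mutants, with inhibitor tested at 1 μM. Binding is expressed as percent of control, with DMSO as the reference control.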

[5] = MRT (0 to t) in Sprague-Dawley rat at 3 mg/kg, iv by LC-MS/MS analysis; format: ADME, organism-based; settings: in vivo
[6] = molecular target: Ephrin type-A receptor 7 (Homo sapiens) (UniProt Q15375); test: Binding affinity to wild-type human partial length EPHA7 (Y608 to S912 residues) expressed in bacterial expression system assessed as remaining unbound target protein level at 1000 nM by Kinomescan method relative to control
Procedure, shortened: (§2)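 KINOMEscan binding panel of 468 kinases/mutants. Inhibitor was tested at a single concentration of 1 μM. Binding is reported as percent of control, defined relative to a DMSO control.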

[7] = molecular target: Mitogen-activated protein kinase kinase kinase 13 (Homo sapiens) (UniProt O43283); test: Binding affinity to wild-type human full length LZK (M1 to W966 residues) expressed in mammalian expression system assessed as remaining unbound target protein level at 1000 nM by Kinomescan method relative to control
Procedure, shortened: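 KINOMEscan competition binding profile across a panel of 468 kinases and mutants, with the inhibitor tested at a single concentration of 1 μM. Binding is reported as percent of control, meaning signal relative to a DMSO control.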

[8] = molecular target: Serine/threonine-protein kinase 24 (Homo sapiens) (UniProt Q9Y6E0); test: Binding affinity to wild-type human partial length MST3 (A30 to S311 residues) expressed in bacterial expression system assessed as remaining unbound target protein level at 1000 nM by Kinomescan method relative to control
CDK9/cyclin T1 = CDK9/cyclin T1 (Homo sapiens, UniProt P50750); test: Inhibition of recombinant full length His-tagged human CDK9/CyclinT1 expressed in baculovirus expression system
[9] = molecular target: Fibroblast growth factor receptor 2 (Homo sapiens) (UniProt P21802); test: Binding affinity to wild-type human partial length FGFR2 (D457 to E769 residues) expressed in bacterial expression system assessed as remaining unbound target protein level at 1000 nM by Kinomescan method relative to control; procedure, shortened: as §2
[10] = AUC (0 to t) in Sprague-Dawley rat at 3 mg/kg, iv by LC-MS/MS analysis; format: ADME, organism-based; settings: in vivo
Procedure, shortened: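 Non-compartmental PK. Male SD rats 190-210 g, mice and beagle dogs acclimatized one week, fasted 12 h with water, split into iv and po groups (mice 48, rats 6, dogs 6). iv 3/3/2 mg/kg (mice/rats/dogs); po 10/20/10 mg/kg; vehicle DMSO in 5% glucose water. Blood at 2 or 5 to 720 min; plasma protein-precipitated with methanol, caffeine internal standard, LC-MS/MS.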

[11] = molecular target: Serine/threonine-protein kinase 35 (Homo sapiens) (UniProt Q8TDR2); test: Binding affinity to wild-type human partial length STK35 (G182 to A534 residues) expressed in bacterial expression system assessed as remaining unbound target protein level at 1000 nM by Kinomescan method relative to control
[12] = test system: Mast/stem cell growth factor receptor Kit (Homo sapiens), P10721 [V559D]; test: Binding affinity to human partial length KIT V559D mutant (Y545 to D952 residues) expressed in bacterial expression system assessed as remaining unbound target protein level at 1000 nM by Kinomescan method relative to control; procedure, shortened: as §1
[13] = molecular target: Cyclin-dependent kinase 2 homolog (Plasmodium falciparum (isolate 3D7)) (UniProt P61075); test: Binding affinity to wild-type Plasmodium falciparum full length PK5 (M1 to N288 residues) expressed in mammalian expression system assessed as remaining unbound target protein level at 1000 nM by Kinomescan method relative to control
Procedure, shortened: (§3)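 Single-point competition binding screen across a panel of 468 kinases and mutants, with the inhibitor at 1 μM. Binding is read out as percent of a DMSO control, and targets below 1 percent control were classed as strong binders.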

[14] = molecular target: Ephrin type-A receptor 2 (Homo sapiens) (UniProt P29317); test: Binding affinity to wild-type human partial length EPHA2 (T593 to V891 residues) expressed in bacterial expression system assessed as remaining unbound target protein level at 1000 nM by Kinomescan method relative to control
[15] = molecular target: Receptor tyrosine-protein kinase erbB-2 (Homo sapiens) (UniProt P04626); test: Binding affinity to wild-type human partial length ERBB2 (K646 to V1225 residues) expressed in mammalian expression system assessed as remaining unbound target protein level at 1000 nM by Kinomescan method relative to control
[16] = molecular target: Protein kinase C theta type (Homo sapiens) (UniProt Q04759); test: Binding affinity to wild-type human partial length PRKCQ (L350 to S706 residues) expressed in bacterial expression system assessed as remaining unbound target protein level at 1000 nM by Kinomescan method relative to control
[17] = molecular target: Serine/threonine-protein kinase WNK1 (Homo sapiens) (UniProt Q9H4A3); test: Binding affinity to wild-type human partial length WNK1 (Q194 to A490 residues) expressed in mammalian expression system assessed as remaining unbound target protein level at 1000 nM by Kinomescan method relative to control
[18] = Oral bioavailability in mouse at 10 mg/kg by LC-MS/MS analysis; format: ADME, organism-based; settings: in vivo
[19] = test system: Tyrosine-protein kinase ABL1 (Homo sapiens), P00519 [Q252H]; test: Binding affinity to human phosphorylated ABL1 Q252H mutant expressed in mammalian expression system assessed as remaining unbound target protein level at 1000 nM by Kinomescan method relative to control; procedure, shortened: as §3
[20] = molecular target: Serine/threonine-protein kinase 17B (Homo sapiens) (UniProt O94768); test: Binding affinity to wild-type human full length DRAK2 (M1 to C372 residues) expressed in bacterial expression system assessed as remaining unbound target protein level at 1000 nM by Kinomescan method relative to control; procedure, shortened: as §3

Mitogen-activated protein kinase kinase kinase 13 (Homo sapiens), sequence (O43283 whole entry, the tested form may be a part): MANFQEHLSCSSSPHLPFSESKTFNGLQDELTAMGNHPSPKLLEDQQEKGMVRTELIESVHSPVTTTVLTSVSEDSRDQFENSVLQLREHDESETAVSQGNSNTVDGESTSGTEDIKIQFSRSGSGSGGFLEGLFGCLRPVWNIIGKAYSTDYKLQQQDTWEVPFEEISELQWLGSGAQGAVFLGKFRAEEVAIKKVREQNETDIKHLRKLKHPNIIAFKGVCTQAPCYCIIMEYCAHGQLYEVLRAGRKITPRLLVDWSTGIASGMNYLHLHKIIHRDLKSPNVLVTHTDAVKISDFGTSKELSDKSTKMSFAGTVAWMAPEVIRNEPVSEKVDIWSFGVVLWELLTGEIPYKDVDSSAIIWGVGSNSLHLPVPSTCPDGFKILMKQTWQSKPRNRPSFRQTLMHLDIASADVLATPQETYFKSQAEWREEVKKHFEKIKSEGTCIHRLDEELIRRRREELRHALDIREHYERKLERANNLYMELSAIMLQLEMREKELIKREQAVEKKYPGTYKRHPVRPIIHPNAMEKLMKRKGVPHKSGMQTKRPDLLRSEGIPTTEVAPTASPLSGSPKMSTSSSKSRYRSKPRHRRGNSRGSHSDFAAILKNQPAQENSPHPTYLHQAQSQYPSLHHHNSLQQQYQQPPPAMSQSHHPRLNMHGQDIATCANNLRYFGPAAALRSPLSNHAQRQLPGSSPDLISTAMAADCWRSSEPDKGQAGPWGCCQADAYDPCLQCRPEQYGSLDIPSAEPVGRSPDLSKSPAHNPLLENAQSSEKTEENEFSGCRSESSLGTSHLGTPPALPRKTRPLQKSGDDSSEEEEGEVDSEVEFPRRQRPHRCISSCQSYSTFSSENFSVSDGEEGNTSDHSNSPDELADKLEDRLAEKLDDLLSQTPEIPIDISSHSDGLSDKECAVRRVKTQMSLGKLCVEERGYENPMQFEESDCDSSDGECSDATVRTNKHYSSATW
Serine/threonine-protein kinase 35 (Homo sapiens), sequence (Q8TDR2 whole entry, the tested form may be a part): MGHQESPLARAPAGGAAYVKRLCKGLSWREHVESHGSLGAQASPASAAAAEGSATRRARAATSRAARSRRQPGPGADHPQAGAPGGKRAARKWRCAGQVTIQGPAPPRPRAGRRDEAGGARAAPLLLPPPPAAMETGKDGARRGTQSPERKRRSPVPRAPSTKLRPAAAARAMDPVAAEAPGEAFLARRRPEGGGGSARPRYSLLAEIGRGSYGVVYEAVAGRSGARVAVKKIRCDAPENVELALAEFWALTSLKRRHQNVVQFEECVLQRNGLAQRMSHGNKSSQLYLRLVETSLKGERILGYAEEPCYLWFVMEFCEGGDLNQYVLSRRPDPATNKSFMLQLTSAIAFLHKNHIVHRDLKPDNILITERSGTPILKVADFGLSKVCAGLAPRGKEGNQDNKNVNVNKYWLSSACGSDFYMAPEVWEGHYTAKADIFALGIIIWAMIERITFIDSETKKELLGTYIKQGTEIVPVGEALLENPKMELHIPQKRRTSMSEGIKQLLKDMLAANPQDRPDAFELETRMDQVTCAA
Fibroblast growth factor receptor 2 (Homo sapiens), sequence (P21802 22-821 limits assumed): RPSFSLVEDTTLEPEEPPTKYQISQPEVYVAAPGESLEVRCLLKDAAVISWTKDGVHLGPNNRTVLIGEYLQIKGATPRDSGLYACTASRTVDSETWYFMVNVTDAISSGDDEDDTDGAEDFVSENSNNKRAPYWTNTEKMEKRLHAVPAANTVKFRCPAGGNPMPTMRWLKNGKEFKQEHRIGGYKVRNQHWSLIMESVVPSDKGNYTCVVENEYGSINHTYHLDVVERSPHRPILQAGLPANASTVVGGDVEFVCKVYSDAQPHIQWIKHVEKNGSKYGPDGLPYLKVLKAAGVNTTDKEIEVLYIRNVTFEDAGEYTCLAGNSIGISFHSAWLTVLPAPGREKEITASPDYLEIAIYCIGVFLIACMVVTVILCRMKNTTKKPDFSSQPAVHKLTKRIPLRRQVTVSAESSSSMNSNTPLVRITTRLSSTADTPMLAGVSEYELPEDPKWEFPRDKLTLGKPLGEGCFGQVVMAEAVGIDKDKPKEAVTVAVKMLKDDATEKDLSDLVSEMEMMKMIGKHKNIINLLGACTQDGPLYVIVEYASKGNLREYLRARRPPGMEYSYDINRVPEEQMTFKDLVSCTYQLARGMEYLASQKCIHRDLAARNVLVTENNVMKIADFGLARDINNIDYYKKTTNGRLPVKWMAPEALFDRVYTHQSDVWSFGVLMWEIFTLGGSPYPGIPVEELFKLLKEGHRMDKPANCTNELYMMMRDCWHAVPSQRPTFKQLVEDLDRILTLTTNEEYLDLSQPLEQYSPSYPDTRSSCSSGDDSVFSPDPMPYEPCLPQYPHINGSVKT
Phosphatidylinositol 4,5-bisphosphate 3-kinase catalytic subunit alpha isoform (Homo sapiens), P42336 [E545A], sequence (P42336 whole entry E545A, the tested form may be a part, canonical isoform): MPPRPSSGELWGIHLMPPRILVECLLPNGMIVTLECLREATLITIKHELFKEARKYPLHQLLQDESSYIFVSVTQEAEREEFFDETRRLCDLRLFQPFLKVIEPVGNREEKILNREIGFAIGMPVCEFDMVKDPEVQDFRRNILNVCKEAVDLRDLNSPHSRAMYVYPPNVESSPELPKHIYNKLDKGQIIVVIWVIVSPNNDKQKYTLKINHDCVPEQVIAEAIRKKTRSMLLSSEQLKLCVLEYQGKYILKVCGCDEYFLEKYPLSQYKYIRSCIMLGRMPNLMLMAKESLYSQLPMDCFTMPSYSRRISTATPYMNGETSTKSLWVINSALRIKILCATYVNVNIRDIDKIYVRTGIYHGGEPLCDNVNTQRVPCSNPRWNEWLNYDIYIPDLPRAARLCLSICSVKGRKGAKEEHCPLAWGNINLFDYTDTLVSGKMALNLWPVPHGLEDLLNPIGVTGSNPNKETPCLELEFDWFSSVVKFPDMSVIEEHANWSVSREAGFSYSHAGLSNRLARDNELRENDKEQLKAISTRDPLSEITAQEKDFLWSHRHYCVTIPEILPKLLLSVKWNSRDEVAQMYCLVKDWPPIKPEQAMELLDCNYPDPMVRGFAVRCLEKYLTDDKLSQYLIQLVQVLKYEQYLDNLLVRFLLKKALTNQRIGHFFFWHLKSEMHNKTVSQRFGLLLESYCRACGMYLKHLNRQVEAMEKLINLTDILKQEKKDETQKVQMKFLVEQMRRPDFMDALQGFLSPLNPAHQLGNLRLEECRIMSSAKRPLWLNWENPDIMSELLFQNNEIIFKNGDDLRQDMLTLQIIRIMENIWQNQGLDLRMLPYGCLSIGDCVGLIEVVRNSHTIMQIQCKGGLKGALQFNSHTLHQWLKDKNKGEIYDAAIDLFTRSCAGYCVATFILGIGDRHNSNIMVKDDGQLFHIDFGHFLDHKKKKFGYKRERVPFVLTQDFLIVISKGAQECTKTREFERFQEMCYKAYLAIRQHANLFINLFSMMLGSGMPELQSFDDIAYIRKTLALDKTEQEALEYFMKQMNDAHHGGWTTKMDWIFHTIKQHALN
Ephrin type-A receptor 7 (Homo sapiens), sequence (Q15375 28-998 limits assumed): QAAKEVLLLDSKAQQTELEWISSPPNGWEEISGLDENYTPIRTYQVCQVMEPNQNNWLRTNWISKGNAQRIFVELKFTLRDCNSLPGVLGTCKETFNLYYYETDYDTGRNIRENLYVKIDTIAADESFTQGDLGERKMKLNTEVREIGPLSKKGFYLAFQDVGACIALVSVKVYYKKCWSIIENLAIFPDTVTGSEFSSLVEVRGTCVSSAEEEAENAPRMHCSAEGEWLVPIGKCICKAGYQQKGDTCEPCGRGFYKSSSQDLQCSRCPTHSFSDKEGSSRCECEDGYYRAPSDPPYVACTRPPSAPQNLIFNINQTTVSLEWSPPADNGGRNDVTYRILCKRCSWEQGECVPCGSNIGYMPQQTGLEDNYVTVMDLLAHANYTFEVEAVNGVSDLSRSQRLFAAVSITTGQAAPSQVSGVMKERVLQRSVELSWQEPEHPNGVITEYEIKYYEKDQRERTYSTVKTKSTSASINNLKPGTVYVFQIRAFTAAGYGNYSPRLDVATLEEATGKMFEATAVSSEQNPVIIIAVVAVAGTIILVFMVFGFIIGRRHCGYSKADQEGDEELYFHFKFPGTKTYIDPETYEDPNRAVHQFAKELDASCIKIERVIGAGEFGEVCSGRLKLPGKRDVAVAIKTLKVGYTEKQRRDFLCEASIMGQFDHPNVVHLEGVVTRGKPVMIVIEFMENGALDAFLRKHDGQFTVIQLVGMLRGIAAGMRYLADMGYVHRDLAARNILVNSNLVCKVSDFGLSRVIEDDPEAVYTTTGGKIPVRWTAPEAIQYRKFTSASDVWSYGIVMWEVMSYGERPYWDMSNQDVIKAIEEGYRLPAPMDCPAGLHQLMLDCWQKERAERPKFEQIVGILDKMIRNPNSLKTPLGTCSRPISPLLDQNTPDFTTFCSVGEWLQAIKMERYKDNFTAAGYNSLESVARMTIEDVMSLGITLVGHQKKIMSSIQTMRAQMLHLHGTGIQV
Protein kinase C theta type (Homo sapiens), sequence (Q04759 whole entry, looked up, the tested form may be a part): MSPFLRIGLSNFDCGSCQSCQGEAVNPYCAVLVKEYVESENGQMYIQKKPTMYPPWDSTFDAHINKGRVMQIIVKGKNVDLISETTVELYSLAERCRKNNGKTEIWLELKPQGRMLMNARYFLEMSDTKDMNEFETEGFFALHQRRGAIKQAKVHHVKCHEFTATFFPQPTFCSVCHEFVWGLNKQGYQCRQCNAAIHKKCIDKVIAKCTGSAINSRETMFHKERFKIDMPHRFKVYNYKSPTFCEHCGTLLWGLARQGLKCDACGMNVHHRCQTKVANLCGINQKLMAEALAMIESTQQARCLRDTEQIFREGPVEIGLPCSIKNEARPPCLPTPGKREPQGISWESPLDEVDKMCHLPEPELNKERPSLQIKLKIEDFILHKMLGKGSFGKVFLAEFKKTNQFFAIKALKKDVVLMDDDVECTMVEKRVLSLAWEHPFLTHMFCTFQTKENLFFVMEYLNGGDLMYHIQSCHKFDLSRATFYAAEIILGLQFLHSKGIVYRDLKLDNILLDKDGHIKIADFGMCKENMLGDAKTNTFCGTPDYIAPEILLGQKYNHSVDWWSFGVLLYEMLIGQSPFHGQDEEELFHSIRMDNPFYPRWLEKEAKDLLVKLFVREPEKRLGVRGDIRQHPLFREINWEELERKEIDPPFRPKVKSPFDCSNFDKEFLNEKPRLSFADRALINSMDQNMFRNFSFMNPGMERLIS

Which Activity [1] does the source give for `COCCN[C@H]1CC[C@H](Nc2cc(-c3csc(NCC4(C#N)CCOCC4)n3)c(Cl)cn2)CC1` here?
Its Activity is 81%.

What about the Activity [2] of the same compound?
The Activity was 87%.

And the Activity [3]?
Its Activity is 96%.

And the Activity [4]?
The Activity was 100%.

What about the MRT last [5] of the same compound?
The MRT last was 4.69 h.

And the Activity [6]?
The Activity was 94%.

What about the Activity [7] of the same compound?
The Activity was 99%.

And the Activity [8]?
The Activity was 90%.

What about the IC50 (CDK9/cyclin T1) of the same compound?
Its IC50 is 1 nM.

What about the Activity [9] of the same compound?
The Activity was 93%.

And the AUC(0-t) [10]?
The AUC(0-t) was 0.625 µg·h/mL.

And the Activity [11]?
Its Activity is 100%.

And the Activity [12]?
The Activity was 100%.

And the Activity [13]?
The Activity was 100%.

What about the Activity [14] of the same compound?
The Activity was 84%.

What about the Activity [15] of the same compound?
Its Activity is 97%.

What about the Activity [16] of the same compound?
Its Activity is 100%.

And the Activity [17]?
Its Activity is 100%.

And the bioavailability [18]?
Its bioavailability is 45%.

And the Activity [19]?
Its Activity is 90%.

What about the Activity [20] of the same compound?
Its Activity is 89%.
